According to ChEMBL document CHEMBL2321688, “Acyclic nucleoside phosphonates containing a second phosphonate group are potent inhibitors of 6-oxopurine phosphoribosyltransferases and have antimalarial activity” (J Med Chem, 2013):

Key:
[1] = Cytotoxicity against thioguanine-resistant human C32TG cells harboring HGPRT deletion mutant assessed as inhibition of cell proliferation after 4 days by Coulter counter analysis; format: cell-based
In short: (§1)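 Cell proliferation in human A549 lung carcinoma, C32 melanoma and C32-TG (thioguanine-resistant, HGPRT-deficient C32 mutant) cells. Seeded at 7,500 (A549) or 15,000 (C32, C32-TG) cells per well; serial compound dilutions added 24 hr later. Four days at 37 °C, then trypsinized and counted by Coulter Counter. CC50 = concentration giving 50% proliferation versus untreated cells, by extrapolation; mean ± SEM of two or three independent tests.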

[2] = Cytotoxicity against human C32 cells assessed as inhibition of cell proliferation after 4 days by Coulter counter analysis; format: cell-based; in short: as §1
[3] = Cytotoxicity against human A549 cells assessed as inhibition of cell proliferation after 4 days by Coulter counter analysis; format: cell-based; in short: as §1
Plasmodium falciparum [4] = assay: Antimalarial activity against chloroquine and pyrimethamine-resistant early trophozoite stage of Plasmodium falciparum W2 in human red blood cells assessed as [3H]hypoxanthine uptake after 96 hrs; format: functional, organism-based
In short: (§2)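 P. falciparum cultured in RPMI-1640-LPLF with 10% human plasma, sorbitol-synchronised; assay started with >90% rings at 0.5% parasitaemia, 2% haematocrit in hypoxanthine-free medium. Ten 2-fold serial dilutions for 96 h, [3H]-hypoxanthine (0.2 µCi/well) added at ~48 h. IC50 from non-linear regression of incorporation versus log concentration; three independent experiments, mean ± SD.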

Plasmodium falciparum [5] = assay: Antimalarial activity against wild type early trophozoite stage of Plasmodium falciparum D6 in human red blood cells assessed as [3H]hypoxanthine uptake after 96 hrs; format: functional, organism-based; in short: as §2
[6] = Inhibition of Plasmodium vivax N-terminal hexahistidine-tagged HGPRT
In short: (§3)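 N-terminal hexa-histidine tagged enzymes purified to homogeneity by IMAC. Ki from Hanes' plots with guanine fixed at 60 μM and PRib-PP varied (2-1000 μM) according to Km(app); one concentration of each inhibitor.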

[7] = Inhibition of Plasmodium falciparum HGXPRT
In short: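 PfHGXPRT purified by a published procedure. Ki from Hanes' plots with guanine fixed at 60 μM and PRib-PP varied (2-1000 μM) according to Km(app); one concentration of each inhibitor.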

[8] = target: T1, Hypoxanthine-guanine phosphoribosyltransferase (Homo sapiens, UniProt P00492); assay: Inhibition of human N-terminal hexahistidine-tagged HGPRT; in short: as §3
T1 sequence (P00492 whole entry): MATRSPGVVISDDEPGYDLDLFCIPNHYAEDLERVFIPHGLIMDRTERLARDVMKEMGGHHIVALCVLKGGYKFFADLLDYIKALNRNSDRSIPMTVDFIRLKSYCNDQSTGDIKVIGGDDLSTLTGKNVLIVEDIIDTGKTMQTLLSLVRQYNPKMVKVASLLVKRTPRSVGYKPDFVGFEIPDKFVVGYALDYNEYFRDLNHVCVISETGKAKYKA

Row | Ki [8] | SMILES | CC50 at 96 h [1] | CC50 at 96 h [2] | CC50 at 96 h [3] | IC50 (Plasmodium falciparum [4]) | IC50 (Plasmodium falciparum [5]) | Ki [6] | Ki [7]
1 | – | CCCCCCCCCCCCCCCCOCCCOP(=O)(CCOCCn1cnc2c(=O)[nH]c(N)nc21)OCCCOCCCCCCCCCCCCCCCC | > 300 µM | > 300 µM | > 300 µM | 68 µM | 59 µM | – | –
2 | – | Nc1nc2c(ncn2CCOCCP(=O)(O)O)c(=O)[nH]1 | > 300 µM | > 300 µM | > 300 µM | – | 242 µM | – | –
3 | – | CCOC(=O)[C@H](Cc1ccccc1)NP(=O)(COCC(COCP(=O)(N[C@@H](Cc1ccccc1)C(=O)OCC)N[C@@H](Cc1ccccc1)C(=O)OCC)Cn1cnc2c(=O)[nH]cnc21)N[C@@H](Cc1ccccc1)C(=O)OCC | 55 µM | 41 µM | 101 µM | 4 µM | 3.8 µM | – | –
4 | – | CCOC(=O)[C@H](Cc1ccccc1)NP(=O)(COCC(COCP(=O)(N[C@@H](Cc1ccccc1)C(=O)OCC)N[C@@H](Cc1ccccc1)C(=O)OCC)Cn1cnc2c(=O)[nH]c(N)nc21)N[C@@H](Cc1ccccc1)C(=O)OCC | 109 µM | 130 µM | > 300 µM | 7.1 µM | 9.7 µM | – | –
5 | 37 µM | Nc1nc2c(ncn2C(COCP(=O)(O)O)COCP(=O)(O)O)c(=O)[nH]1 | – | – | – | – | – | 18 µM | 2 µM
6 | – | CCCCCCCCCCCCCCCCOCCCOP(=O)(O)CCOCCn1cnc2c(=O)[nH]c(N)nc21 | 36 µM | 61 µM | 61 µM | 4.7 µM | 7.6 µM | – | –
7 | 0.03 µM | Nc1nc2c(ncn2CC(COCP(=O)(O)O)COCP(=O)(O)O)c(=O)[nH]1 | > 300 µM | > 300 µM | > 300 µM | – | – | 0.6 µM | 0.07 µM
8 | 1 µM | O=c1[nH]cnc2c1ncn2CC(COCP(=O)(O)O)COCP(=O)(O)O | – | – | – | – | – | 2 µM | 5 µM
9 | – | CCOC(=O)[C@H](C)NP(=O)(CCOCCn1cnc2c(=O)[nH]c(N)nc21)N[C@@H](C)C(=O)OCC | > 300 µM | > 300 µM | > 300 µM | 48 µM | 42 µM | – | –
10 | 0.6 µM | Nc1nc2c(ncn2CC(COCCP(=O)(O)O)OCCP(=O)(O)O)c(=O)[nH]1 (centres undefined) | – | – | – | – | – | 0.7 µM | 0.5 µM
